# Bioassay records: PubChem, several laboratories
# In the library only some 27% were active in any assay of this set; here they are far more common.
# HIV Rev-RRE inh – HIV-1 Rev-RRE binding inhibitors, primary screen, biochemical, FRET, protein-RNA interaction; Rev peptide-RRE RNA binding; inhibition, % at 8 µM; hit rate 0.79% among 97,000;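 active means inhibition above the screen-wide mean plus 3 SD, cut at about 35% in these data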;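 further: 0% = median DMSO wells and 100% = median Neomycin B control wells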
# Target sequence (P05866 whole entry, looked up): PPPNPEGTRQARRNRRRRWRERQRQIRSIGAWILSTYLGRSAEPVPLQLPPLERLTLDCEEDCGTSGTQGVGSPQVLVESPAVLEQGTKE
#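 Test system: labelled RRE RNA duplex and labelled Rev peptide. Times: 5 min compound–RNA preincubation, then 15 min with peptide, 25 °C. Doses: single-dose 8 µM. Measured by: FRET, excitation 480 nm, emission 540 nm donor and 671 nm acceptor. Measure: % inhibition of FRET ratio versus controls.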
# CYP2C9 activ – human CYP2C9 activators, primary screen, biochemical, luminescence; recombinant CYP2C9, luciferin-H conversion; active compounds read high; factor 1 = untreated enzyme, 0 = blocked; activation factor at 5 µM; hit rate 1.4% among 96,000; AID 1024, 2008;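 active means activation factor of 2 or more for CYP2C9 at a 5 µM dose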;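 further: 0 = sulfaphenazole-blocked wells and 1 = vehicle-only wells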
# Target sequence (P11712 whole entry, looked up): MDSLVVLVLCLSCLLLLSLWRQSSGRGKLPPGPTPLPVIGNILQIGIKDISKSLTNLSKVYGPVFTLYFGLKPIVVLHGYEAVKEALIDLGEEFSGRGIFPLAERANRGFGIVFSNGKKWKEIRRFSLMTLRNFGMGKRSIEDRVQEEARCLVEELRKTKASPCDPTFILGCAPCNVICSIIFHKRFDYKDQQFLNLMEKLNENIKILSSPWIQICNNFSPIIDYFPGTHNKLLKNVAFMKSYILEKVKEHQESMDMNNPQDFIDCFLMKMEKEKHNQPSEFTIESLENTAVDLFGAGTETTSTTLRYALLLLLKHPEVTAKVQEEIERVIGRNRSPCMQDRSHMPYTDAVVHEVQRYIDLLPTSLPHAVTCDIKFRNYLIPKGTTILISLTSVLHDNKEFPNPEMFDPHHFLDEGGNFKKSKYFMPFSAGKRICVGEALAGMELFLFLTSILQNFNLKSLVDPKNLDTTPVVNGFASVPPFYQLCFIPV
# CYP2C19 act – human CYP2C19 activators, primary screen, biochemical, luminescence. activation factor at 5 µM. 96,000 tested, under 10 active. Cytochrome P450 2C19 (Homo sapiens), P33261. recombinant CYP2C19, luciferin-H EGE luminescence; active compounds read high; 0 = fully inhibited enzyme, 1 = untreated enzyme. AID 1025, 2008;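 active means activation factor of at least 2 at 5 µM in the primary screen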;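 further: 0 = wells with 2.5 mM tranylcypromine and 1 = vehicle-only wells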
# CYP2C9 inhib – blockers of cytochrome P450 2C9 activity – biochemical, luminescence, ADME assay, primary screen; CYP2C9 Supersomes, luciferin-H conversion; inhibition, % at 5 µM; hit rate 20% among 96,000; AID 777, 2007; P11712;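 active means blocking of liver enzyme CYP2C9 beyond about 50% at 5 µM, limit read from the data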
# CYP2C19 inh – blockers of cytochrome P450 2C19 activity – biochemical, luminescence, ADME assay, primary screen; P33261; CYP2C19 Supersomes, luciferin-H EGE luminescence, 30 min; inhibition, % at 5 µM; hit rate 21% among 96,000; AID 778, 2007;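 active means CYP2C19 inhibition above a set limit at 5 µM in the primary screen, cut at about 50% in these data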;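 further: plate controls were negative control wells for no effect and 2.5 mM tranylcypromine positive control for full effect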
# Cav3 T inh – Cav3.2 calcium influx blockers – cell-based, Fluo-4 calcium fluorescence, FDSS, MLSMR library, primary screen; hit rate 4% among 100,000; Cav3.2-expressing cells; active compounds read low; Voltage-dependent T-type calcium channel subunit alpha-1H (Homo sapiens), O95180; B-score at 10 µM;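 active means single-dose well whose peak fluorescence ratio is a statistical outlier from its plate by either plate-standardised score or position-corrected B-score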
# * marks the source's active call; other numbers are inactive results; / = no result given.
SMILES,HIV Rev-RRE inh,CYP2C9 activ,CYP2C19 act,CYP2C9 inhib,CYP2C19 inh,Cav3 T inh
O=C(NCc1cccnc1)NC1(C(F)(F)F)Oc2ccc(Cl)cc2O1 (configuration not stated),0,0.4,0.1,58*,91*,-0.19
Cc1cc(NCCCN(C)C)n2nc(-c3cccs3)cc2n1,-1,/,/,/,/,0.86
O=C(N/N=C1\CCCc2ccccc21)c1ccc([N+](=O)[O-])cc1Cl,9,1.3,0.9,-30,11,0.12
O=S1(=O)C=C(Sc2nnc(-c3ccccc3)o2)c2ccccc21,/,1.1,1.2,-10,-16,/
COc1ccc(-n2c(SC(CN3CCCCC3)CN3CCCC3=O)nc3ccccc3c2=O)cc1 (configuration not stated),0,0.3,0.4,65*,61*,-0.99
Cc1cccc(CN2CCN(CC(=O)NCc3ccc(F)cc3)C2=O)c1,4,/,/,/,/,0.11
Cn1c(=O)[nH]c(=O)c2c1nc(NCCCO)n2Cc1ccc(F)cc1,3,0.9,0.9,8,10,-0.1
COc1ccc(OC)c(-n2c(-c3cnccn3)n[nH]c2=S)c1,4,0.8,0.8,24,20,1.6
COC(=O)c1ccc(C2CC(=O)NC3=C2C(=O)CCC3)cc1 (configuration not stated),9,1.1,0.9,-9,9,0.29
CCOC(=O)CC(C#N)c1cn(C)c2ccccc12 (configuration not stated),5,3.5*,0.1,-249,88*,1.2
O=C(c1cccc(COCC(F)(F)C(F)F)c1)N1CCN(c2ccccc2)CC1,6,0.6,0.5,36,46,-2.5
CCc1c(C)c(C#N)c2nc3ccccc3n2c1N1CCN(c2cc(C)ccn2)CC1,3,0.3,0.8,67*,22,/
O=C(CN(C1CCCCC1)S(=O)(=O)c1ccc(Cl)cc1)N1CCOCC1,7,0.7,1,27,3,0.48
CC(Cc1cccs1)NC(=O)Nc1ccc(Cl)cc1 (configuration not stated),4,0.7,0.3,30,68*,-2.3
O=C(c1cccc2ccccc12)N1CCN(CC2CC=CCC2)CC1 (configuration not stated),4,2.6*,0.9,-158,9,-0.24
O=c1oc2ccccc2n1CCCCCn1c(=O)oc2ccccc21,11,1.2,0.2,-21,84*,0.42
COc1ccc(OC)c(CNC(=O)Cc2c(C(=O)O)[nH]c3ccccc23)c1,7,0.8,1,18,-4,-0.078
CCCCn1nc2cc(C(=O)NC3CCCc4ccccc43)ccc2c1OCC (configuration not stated),9,0.8,0.9,18,11,-0.96
CC1=CC(C)(C)N2C(=O)C3(C(C#N)=C(N)Oc4cc(C)oc(=O)c43)c3cccc1c32 (configuration not stated),0,0.8,0.5,23,49,-0.76
CCN(CC)S(=O)(=O)c1cccc(S(=O)(=O)c2cccc(S(=O)(=O)N(CC)CC)c2)c1,16,0.3,0.1,70*,91*,-5.3*
Cc1cc(/C=C2\SC(=Nc3ccccc3)NC2=O)c(C)n1-c1ccc(S(N)(=O)=O)cc1,13,0.4,0.8,60*,19,0.022
CNC(=S)N1CCN(c2cccc(OC)c2)CC1,7,0.9,0.9,12,15,1.1
O=C(c1cn(-c2ccccc2)nc1-c1cccs1)N1CCN(c2ccccc2)CC1,6,0,0,98*,96*,-3.7
CCOC(=O)Cn1nnnc1CN(Cc1ccccc1)Cc1cc2cc(CC)ccc2[nH]c1=O,/,0.4,0.5,62*,48,-3.1
COc1cccc(C(=O)CN2C(=O)C(C)(C)Oc3ccc(C(=O)N4CCCCCC4)cc32)c1,/,0.3,0.8,67*,18,-3.2
SMILES,HIV Rev-RRE inh,CYP2C9 activ,CYP2C19 act,CYP2C9 inhib,CYP2C19 inh,Cav3 T inh
O=C(c1cn(-c2ccccc2)nc1-c1cccs1)N1CCOCC1,10,0.6,0.9,38,15,-0.073
Cc1ccc2cc3c(N)c(C(=O)N4CC(=O)Nc5ccccc54)sc3nc2c1,67*,1.1,1.1,-10,-6,/
COC(=O)CCN(C)CCC(=O)OC,6,1,1.1,-4,-8,0.38
CCc1ccc(NC(=O)c2cc(CC(C)C)on2)cc1,/,0.7,0.8,26,15,-0.87
CC(=O)Nc1ccc(S(=O)(=O)N(Cc2ccccc2)C(C)C)cc1,5,0.3,0.5,67*,52*,-1.1
Cc1ccc(Nc2nc(C(=O)NCc3ccco3)cs2)cc1,8,0.1,0.1,91*,86*,-1.5
Cc1cc(C(=O)CSc2nnc(-c3ccco3)o2)c(C)n1CC1COc2ccccc2O1 (configuration not stated),/,0.2,0,78*,100*,-3.7
Cc1ccnn2cc3c(=O)n(C)c(=O)n(C)c3c12,4,0.8,1,17,-2,/
O=C(O)c1ccccc1C(=O)NCc1cccnc1,0,1,0.7,-2,32,-0.041
c1ccc2c(CCNc3ncnc4nc[nH]c34)cccc2c1,-5,/,/,/,/,0.31
C=CCn1c(NCCO)nc2c1c(=O)n(C)c(=O)n2C,56*,1.2,1.2,-15,-20,0.74
Cc1ccc(C2C(C#N)=C(N)Oc3cc4c(cc32)OCO4)cc1 (configuration not stated),16,0.3,0.3,74*,72*,-4.4*
C(=N\n1cnnc1)/c1cccc(OCCOc2ccccc2)c1,2,0.8,0.2,21,80*,0.46
COC(=O)c1c(NC(=O)CN2CCC(C)CC2)c2c(C)cccc2n1C,4,0.9,0.8,6,20,0.2
CCc1c(C)[nH]c2ccccc2c1=O,/,4.7*,1.1,-372,-14,/
COc1cc2c(cc1NC(=O)Nc1cccc(C)c1)oc1ccccc12,5,1,1,-3,-3,0.27
O=C(C1CCC(CNS(=O)(=O)c2cccc3nsnc23)CC1)N1CC=C(c2ccccc2)CC1 (configuration not stated),3,0.3,0.1,71*,87*,-7.9*
C#CCOCCOCCOCCNc1nc(N2CCN(C(=O)[C@H](CCC(=O)O)n3cc(C(N)Cc4ccc(O)cc4)nn3)CC2)nc(N2CCN(C(=O)[C@H](CCCCN)n3cc(C(N)[C@H](C)CC)nn3)CC2)n1 (some centres not stated),/,/,/,/,/,0.25
CSc1ccc(Cl)c(C(=O)Nc2ccc(OCC(N)=O)cc2)c1,1,1.4,1,-44,3,0.69
O=C(c1cccs1)N1CCCC(c2ccccc2)C1 (configuration not stated),2,0.5,0.1,53*,85*,-0.76
